From ChEMBL document CHEMBL3046326, “Screening of dialkoxybenzenes and disubstituted cyclopentene derivatives against the cabbage looper, Trichoplusia ni, for the discovery of new feeding and oviposition deterrents” (J Agric Food Chem, 2007)

Experiments:
[1] = test system: Trichoplusia ni; assay: Oviposition deterrent activity against adult female Trichoplusia ni (cabbage looper) moths introduced along with male moths into oviposition cage containing compound pretreated cabbage leaves assessed as eggs laying on the leaf disks at 0.25% after 48 hr by oviposition choice bioassay; assay type: functional
Method in brief: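 Choice test with moths from larvae reared on normal diet from neonate to pupation. Pupae were sexed and held separately until emergence. Cabbage leaves were treated with test substance at 0.25% or left as control, and eggs per leaf were counted after 48 h. ODI = [(C − T)/(C + T)] × 100 from egg numbers on control and treated leaves.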

[2] = test system: Trichoplusia ni; assay: Toxicity against third-instar larval stage of Trichoplusia ni (cabbage looper) assessed as mortality at 0.25% measured after 24 hr by contact toxicity bioassay; assay type: functional
Method in brief: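 Third-instar larvae were sprayed directly with test solution at 0.25% in filter-paper-lined Petri dishes. They were then moved to dishes holding a small piece of artificial diet. Mortality was scored 24 h after spraying. The test applied only to compounds giving >50% feeding deterrence at 50 µg/cm².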

[3] = test system: Trichoplusia ni; assay: Feeding deterrent activity against freshly molted third-instar larval stage of Trichoplusia ni (cabbage looper) after 3 to 5 hr by leaf disk choice bioassay; assay type: functional, organism-based
Method in brief: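 Choice test: freshly molted third instar larvae, starved 4–5 h, offered two leaf disks, one painted on each side with 10 µL test solution and one with carrier solvent only. Twenty-five larvae per treatment. Ended when ~50% of the control disk was eaten (normally 3–5 h). Consumed areas measured. DC50 derived by linear regression of at least four concentrations (3.12–25 µg/cm²).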

[4] = test system: Trichoplusia ni; assay: Feeding deterrent activity against freshly molted third-instar larval stage of Trichoplusia ni (cabbage looper), Trichoplusia ni at 50 ug/cm'2 after 3 to 5 hr by leaf disk choice bioassay; assay type: functional
Method in brief: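 Leaf disk choice with freshly molted third instar larvae starved 4–5 h. One disk was painted on each side with 10 µL solution giving 50 µg/cm², the other with carrier solvent. Twenty-five larvae per treatment, stopped at ~50% control disk consumption (3–5 h). Deterrence = [(C − T)/(C + T)] × 100 from consumed areas; mean ± SE, Tukey's test p < 0.05.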

| Structure (SMILES) | Activity [1] [%] | mortality [2] [%] | DC50 [3] [microg/cm2] | Activity [4] [%] |
| --- | --- | --- | --- | --- |
| CCCOc1ccccc1OCCC(C)C | 29.4 | 10 | 32.5 | 66.9 |
| CCCCCCCCCO[C@H]1C=CC[C@H]1CCOCCC(C)C (racemic) |  |  |  | 22 |
| CCCCCCCCCO[C@H]1C=CC[C@H]1CCO (racemic) |  |  |  | 45.2 |
| CCCCO[C@H]1C=CC[C@H]1CCO (racemic) |  |  |  | 41.6 |
| OCC[C@@H]1CC=C[C@@H]1O (racemic) |  |  |  | 36.6 |
| CCCOCC[C@@H]1CC=C[C@@H]1OCCC (racemic) | 41.8 | 37.5 | 32.6 | 66.7 |
| CCCCOCC[C@@H]1CC=C[C@@H]1OCCCC (racemic) | 29.5 | 30 | 29.2 | 76 |
| CC(C)CCOCC[C@@H]1CC=C[C@@H]1OCCC(C)C (racemic) | 47 | 44.8 | 34.4 | 58.6 |
| COCC[C@@H]1CC=C[C@@H]1OC (racemic) |  |  |  | -17.6 |
| CCOCC[C@@H]1CC=C[C@@H]1OCC (racemic) |  |  |  | -17.8 |
| C=CCOc1ccccc1OCC=C [1,2-DIALLYLOXYBENZENE] | 15 | 20 | 22.4 | 70.4 |
| CCCCOc1ccccc1OCCCC [1,2-DIBUTOXYBENZENE] | 19.6 | 10 | 43.8 | 56.4 |
| CCOc1ccccc1OCC [1,2-DIETHOXYBENZENE] |  |  |  | -2.1 |
| CC(C)CCOc1ccccc1OCCC(C)C [1,2-DIISOPENTOXYBENZENE] | 11.5 | 40 | 19.6 | 69.9 |
| COc1ccccc1OC [1,2-DIMETHOXYBENZENE] |  |  |  | 26 |
| CCCOc1ccccc1OCCC [1,2-DIPROPOXYBENZENE] |  |  |  | 26.2 |
| CC(C)CCOc1cccc(OCCC(C)C)c1 [1,3-DIISOPENTOXYBENZENE] |  |  |  | -12.2 |
| COc1cccc(OC)c1 [1,3-DIMETHOXYBENZENE] |  |  |  | 20.4 |
| CC(C)CCOc1ccc(OCCC(C)C)cc1 [1,4-DIISOPENTOXYBENZENE] |  |  |  | 44 |

| Structure (SMILES) | Activity [1] [%] | mortality [2] [%] | DC50 [3] [microg/cm2] | Activity [4] [%] |
| --- | --- | --- | --- | --- |
| COc1ccc(OC)cc1 [1,4-DIMETHOXYBENZENE] |  |  |  | 9.9 |
| C=CCOc1ccccc1O [1-hydroxy-2-allyloxybenzene] |  |  |  | 31.1 |
| CCCCOc1ccccc1O [1-hydroxy-2-butoxybenzene] |  |  |  | 12 |
| CCOc1ccccc1O [1-hydroxy-2-ethoxybenzene] |  |  |  | -5.3 |
| CCCOc1ccccc1O [1-hydroxy-2-propoxybenzene] |  |  |  | -12 |
| CCOc1cccc(O)c1 [1-hydroxy-3-ethoxybenzene] |  |  |  | -18.7 |
| CC(C)CCOc1cccc(O)c1 [1-hydroxy-3-isopentoxybenzene] |  |  |  | -5.8 |
| COc1cccc(O)c1 [1-hydroxy-3-methoxybenzene] |  |  |  | 44.7 |
| CCCOc1cccc(O)c1 [1-hydroxy-3-propoxybenzene] |  |  |  | 4 |
| CCOc1ccc(O)cc1 [1-hydroxy-4-ethoxybenzene] |  |  |  | 29.8 |
| CC(C)CCOc1ccc(O)cc1 [1-hydroxy-4-isopentoxybenzene] |  |  |  | 29.5 |
| CCCOc1ccc(O)cc1 [1-hydroxy-4-propoxybenzene] |  |  |  | -28 |
| CCCCOc1ccccc1OC [1-methoxy-2-butoxybenzene] |  |  |  | 23.5 |
| CCOc1ccccc1OC [1-methoxy-2-ethoxybenzene] |  |  |  | 23.5 |
| CCCCCOc1ccccc1OC [1-methoxy-2-pentoxybenzene] |  |  |  | 23.5 |
| CCCOc1ccccc1OC [1-methoxy-2-propoxybenzene] |  |  |  | 23.5 |
| COc1ccccc1O [GUAIACOL] |  |  |  | -7.5 |
| COc1ccc(O)cc1 [MEQUINOL] |  |  |  | -26.5 |
